In the RNAGym collection of RNA variant scans (doi:10.1126/science.aae0568):
This sample holds only a part of the variants without activity.

B1: tRNA (parent)
chain: GUUCCGUUGGCGUAAUGGUAACGCGUCUCCCUCCUAAGGAGAAGACUGCGGGUUCGAGUCCCGUACGGAACG

Variants of: B1
Experiment: yeast fitness relative to wild type (ratio to wild type); higher = fitter; tRNA-Arg(CCU), competitive growth, 37 C, YPD
Outline: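 The tRNA-Arg(CCU) gene variants were made by chemical synthesis with a 3% per-site mutation rate at 69 sites and inserted at the native genomic locus of Saccharomyces cerevisiae. After pooling, the strains were competed in YPD at 37°C for 24 hours in six parallel replicates. Gene amplicons from the start population and each end population were read by 100-nucleotide paired-end sequencing, and Darwinian fitness relative to wild type was taken from genotype frequency changes. Genotypes needed ≥ 100 starting reads, and estimates < 0.5 were set to 0.5.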

| Variant | yeast fitness |
| --- | --- |
| GUUCCGUUGGCGUAAUGGUACCGCGUUUCCCUCCUAAGGAGAAGACUGUGGGUUCGAGUCCCGUACGGAACG [A21C C27U C49U] | 0.679 |
| GUUCCGUUGGCGUAAUGGUACCGCGUCUACCUCCUAAGGAGAAGACUGCGGCUUCGAGUCCCGUACGGAACG [A21C C29A G52C] | 0.566 |
| GUUCCGUUGGCGUAAUGGUACCGCGUUUCCCUCCUAAGGAGAAGACUGCGGGUUCGAGUCCCGUACGUAACG [A21C C27U G68U] | 0.633 |
| GUUCCGUUGGCGUAAUGGUACCGUGUCUUCCUCCUCAGGAGAAGACUGCGGGUUCGAGUCCCGUACGGAACG [A21C C24U C29U A36C] | ≤ 0.5 |
| GUUCCGUUGGCGUAAUGGUACCGCGUCUCCCUCCUAAGGAGAAGACUGCGGGUUCGAGUCCCGUACGGCUCG [A21C A69C A70U] | 0.686 |
| GUUCCGUUGGCGUAAUGGUACUGCGUCUCCUUUCUAAGGAGAAGACUGCGGGUUCGAGUCCCGUACAGAACG [A21C C22U C31U C33U G67A] | ≤ 0.5 |
| GUUCCGUUGGCGUAAUGGUACAGCGUCUCUCUCCUAAGGAGAAGACUCCGGGUUCGAGUCCCGUACGGAACG [A21C C22A C30U G48C] | ≤ 0.5 |
| GUUCCGUUGGCGUAAUGGUACCGCGUCUCGCUCCUAAGGAGAAGACUGCGGGUUGGAGUCCCGUACGGAGCG [A21C C30G C55G A70G] | 0.532 |
| GUUCCGUUGGCGUAAUGGUACCGCGUCUCUGUUCUAAGGAGAAGACUGCGGGUUCGAGUCACGUACGGAACG [A21C C30U C31G C33U C61A] | ≤ 0.5 |
| GUUCCGUUGGCGUAAUGGUACCGCGUCUCUCUCCUCAGGAGAAGACUGCGGGUUCGAGUCCCGUACGGAACG [A21C C30U A36C] | ≤ 0.5 |
| GUUCCGUUGGCGUAAUGGUACCGCGUCUUCCUCCUAAGGAGAAGACUGCGGGUUCGCGUCCCGUACGGUACG [A21C C29U A57C A69U] | ≤ 0.5 |
| GUUCCGUUGGCGUAAUGGUACCGCGUCUCCCUCCUAAGGAGAAGACUGCGGGUUCGAGUCCCGUACGGUACG [A21C A69U] | 0.827 |
| GUUCCGUUGGCGUAAUGGUACCGAGUCUCCCUCCUAAGAAGAAGACUGCGGGUUCCAGUCCCGUACGGUACG [A21C C24A G39A G56C A69U] | ≤ 0.5 |
| GUUCCGUUGGCGUAAUGGUACCGCGUCUCGCUCCUAAGGAGAAGACUGCGGGUUGGAGUCCCGUACGGAACG [A21C C30G C55G] | ≤ 0.5 |
| GUUCCGUUGGCGUAAUGGUACCGCGUUUCCCUCCUAAGGAGAAGACUGCGGGUUCGUGUCCGGUAUGGAACG [A21C C27U A57U C62G C66U] | ≤ 0.5 |
| GUUCCGUUGGCGUAAUGGUACCGCGUAUCCCUUCUAAGGAGAAGACUGCGGGUUCGAGUCCCGUACGGCACG [A21C C27A C33U A69C] | 0.625 |
| GUUCCGUUGGCGUAAUGGUACCGCGUUUCCCUCCUAAGGAGAAGGCUGCGGGUUCGAGUCCCGUACGGAACG [A21C C27U A45G] | 0.584 |
| GUUCCGUUGGCGUAAUGGUACAGCGCCUCCCUCCUAAGGAGAAGACUGCGGGUUCGAGUCCCGUACGGAACG [A21C C22A U26C] | ≤ 0.5 |
| GUUCCGUUGGCGUAAUGGUACCGCGUCUCCGUGCUAAGGAGAAAACUGCGGGUUCGAGUCCCGUAUGGAACG [A21C C31G C33G G44A C66U] | 0.526 |

| Variant | yeast fitness |
| --- | --- |
| GUUCCGUUGGCGUAAUGGUACCGCGUCUCUCUCCUAAGGAGAAGACUGCGGGUUCGAGUCCCGUACGGAACG [A21C C30U] | 0.734 |
| GUUCCGUUGGCGUAAUGGUACCGCGUCUCACUCCUAAGGAGAAGACUGCGGGUUCGAGUCCCGUACGGAACG [A21C C30A] | 0.802 |
| GUUCCGUUGGCGUAAUGGUACCGCGUCUCCGUCCUAAGGAGAAGACUGCGGGUUCGAGUCCCGUACGGAACG [A21C C31G] | 0.657 |
| GUUCCGUUGGCGUAAUGGUACAGCGUCUCCCUCCUAAGGAGAAGUCUGCGGGUUCGAGUCCCGUACAGAACG [A21C C22A A45U G67A] | ≤ 0.5 |
| GUUCCGUUGGCGUAAUGGUACCGGGUCUCCCUCCUAAGGAGAAGACUGCGGGUUCGAGUCCCGUCCCGAACG [A21C C24G A65C G67C] | 0.718 |
| GUUCCGUUGGCGUAAUGGUACUGCGUCUCCCUCCUAAGGAGAUGACUGCGGGUUCGAGUCCCGUACGGAACG [A21C C22U A43U] | 0.538 |
| GUUCCGUUGGCGUAAUGGUACCGCGUAUCCCUCCUAAGGAGAAGUCGGCGGGUUCGAGUCCCGUACGGAACG [A21C C27A A45U U47G] | ≤ 0.5 |
| GUUCCGUUGGCGUAAUGGUACCGCGUCUCGCUCCUAAGGAGAAGGCUGCGGGUUCGAGUCCCGUAAGGAACG [A21C C30G A45G C66A] | ≤ 0.5 |
| GUUCCGUUGGCGUAAUGGUACGGCGUCUCCCUCCUAAGGAGAAGACUGCGGGUUCGGGUCCCGUACGGAACG [A21C C22G A57G] | ≤ 0.5 |
| GUUCCGUUGGCGUAAUGGUACGGCGUCUCCCUCCUAAGGAGCAGACAGCGGGUUCGAGUCCCGUACGGAACG [A21C C22G A42C U47A] | ≤ 0.5 |
| GUUCCGUUGGCGUAAUGGUACGGCGUCUCCCUCCUAAGGAGCAGACAGCGGGUUCGAGUCCCGCACGGAACG [A21C C22G A42C U47A U64C] | ≤ 0.5 |
| GUUCCGUUGGCGUAAUGGUACUGCGUCUCCCUCCUAAGGAGAAGAUUACGGGUUCAAGUACAGUACGGAACG [A21C C22U C46U G48A G56A C60A C62A] | ≤ 0.5 |
| GUUCCGUUGGCGUAAUGGUACCGCGUCUCCAUCCUAAGGAGAAGACUGUGGGUUCGAGUCCCGUACGGAACG [A21C C31A C49U] | 0.734 |
| GUUCCGUUGGCGUAAUGGUACCGUGUCUCCCACCUAAGGAGAAGACUGCGGGUUCGAGUCCCGUCCGGAACG [A21C C24U U32A A65C] | ≤ 0.5 |
| GUUCCGUUGGCGUAAUGGUACCGCGUAUCCCUCCUAAGGAGAAGACUGCCGGUUCGAGUCCCGUACGGAACG [A21C C27A G50C] | ≤ 0.5 |
| GUUCCGUUGGCGUAAUGGUACCGCGUAUCCCUCCUAGGGAGAAGCCUGCGGGUUCGAGUCCCGUACGGAACG [A21C C27A A37G A45C] | 0.529 |
| GUUCCGUUGGCGUAAUGGUACCGCGUCUCCAGCCUAAGGGGAAGACUGCGGGUUCGAGUCCCGUACGGAACG [A21C C31A U32G A40G] | ≤ 0.5 |
| GUUCCGUUGGCGUAAUGGUACCGCGUCUUCCUCCUAAGGAGAAGACUGCGGGUUCGAGUCCCGUACGGAACG [A21C C29U] | 0.824 |
| GUUCCGUUGGCGUAAUGGUACCGGGUCUCCCUACUAGGGAGAAGACUGCGGGUUCGAGUCCCGUACGGCACG [A21C C24G C33A A37G A69C] | 0.645 |
